Data reported in ChEMBL document CHEMBL3352143, “Cytotoxic and anti-inflammatory prenylated benzoylphloroglucinols and xanthones from the twigs of Garcinia esculenta” (J Nat Prod, 2014).

Legend:
HepG2 = assay: Cytotoxicity against human HepG2 cells by MTT assay; assay type: functional, cell-based
Procedure, shortened: (§1)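 MTT viability read-out, run in parallel on human HepG2 (hepatocellular carcinoma), MCF-7 and MDA-MB-231 (breast adenocarcinoma) cancer lines and HL-7702 normal human hepatic cells. Paclitaxel was the positive control, and results are expressed as IC50.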

RAW264.7 = assay: Anti-inflammatory activity in mouse RAW264.7 cells assessed as inhibition of IFN-gamma plus LPS-induced NO production; assay type: functional, cell-based
Procedure, shortened: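 Murine macrophage RAW264.7 cells stimulated with IFN-γ plus LPS; NO output quantified as nitrite in the medium. Indomethacin served as positive control, and results are expressed as IC50.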

MCF7 = assay: Cytotoxicity against human MCF7 cells by MTT assay; assay type: functional, cell-based; procedure, shortened: as §1
[1] = Cytotoxicity against human HL7702 cells by MTT assay; assay type: cell-based; conditions: L02; procedure, shortened: as §1
MDA-MB-231 = assay: Cytotoxicity against human MDA-MB-231 cells by MTT assay; assay type: functional, cell-based; procedure, shortened: as §1

SMILES | IC50 (HepG2) [µM] | IC50 (RAW264.7) [µM] | IC50 (MCF7) [µM] | IC50 [1] [µM] | IC50 (MDA-MB-231) [µM]
O=c1c2cc(O)c(O)cc2oc2cc(O)cc(O)c12 | > 10 | 43 | > 10 | > 10 | > 10
CC(C)=CCc1c(O)cc2oc3cc(O)c(O)c(CC=C(C)C)c3c(=O)c2c1O | > 10 | > 50 | > 10 | > 10 | 6.6
CC(C)=CC[C@H]1C[C@@]23C[C@H](CC=C(C)C)C(C)(C)[C@@](CC=C(C)C)(C(=O)C(OC(=O)c4ccc(O)c(O)c4)=C2OC1(C)C)C3=O | > 10 | 39.1 | > 10 | > 10 | > 10
C=C(C)C(O)C[C@H](C[C@]12C[C@@H](CC=C(C)C)C(C)(C)[C@](CC=C(C)C)(C1=O)c1oc3cc(O)c(O)cc3c(=O)c1C2=O)C(=C)C (stereo not given in full) | > 10 | 12.9 | > 10 | > 10 | > 10
C=C(C)C(CC=C(C)C)C[C@@]12C[C@@H](C[C@H](O)C(C)(C)OC)C(C)(C)[C@@](CC=C(C)C)(C(=O)C(C(=O)c3ccc(O)c(O)c3)=C1O)C2=O (stereo not given in full) | > 10 | 24.9 | > 10 | > 10 | > 10
C=C(C)C(C[C@@H](O)C(=C)C)C[C@@]12C[C@@H](CC=C(C)C)C(C)(C)[C@@](CC=C(C)C)(C(=O)C(C(=O)c3ccc(O)c(O)c3)=C1O)C2=O (stereo not given in full) | > 10 | 19.1 | > 10 | > 10 | > 10
C=C(C)C(C[C@H](O)C(=C)C)C[C@@]12C[C@@H](CC=C(C)C)C(C)(C)[C@@](CC=C(C)C)(C(=O)C(C(=O)c3ccc(O)c(O)c3)=C1O)C2=O (stereo not given in full) | > 10 | 29.1 | > 10 | > 10 | > 10
CC(C)=CCc1cc(O)c(O)c2oc3cc4c(c(O)c3c(=O)c12)C=CC(C)(C)O4 | > 10 | > 50 | > 10 | > 10 | > 10
C=C(C)C(CC=C(C)C)C[C@@]12C[C@H]3[C@@H](C=C(C)C)[C@@](C(=O)c4ccc(O)c(O)c4)(C1=O)C(=O)[C@@](CC=C(C)C)(C2=O)C3(C)C (stereo not given in full) | > 10 | > 50 | > 10 | > 10 | 9.1
CC1(C)C=Cc2c(cc3oc4ccc(O)cc4c(=O)c3c2O)O1 | > 10 | > 50 | > 10 | 6.6 | 6.1
C=C(C)C(CC=C(C)C)C[C@]12C[C@H](CC=C(C)C)C(C)(C)[C@](CC=C(C)C)(C(=O)c3c1oc1cc(O)c(O)cc1c3=O)C2=O (stereo not given in full) | > 10 | 17 | > 10 | > 10 | > 10
CC1=C[C@H]2c3c(c(O)c(O)c4oc5cc(O)cc(O)c5c(=O)c34)[C@H](c3cc(O)c(O)c4oc5cc(O)cc(O)c5c(=O)c34)[C@H]2C(C)(C)C1 | > 10 | 41.9 | > 10 | > 10 | > 10
CC(C)=CCc1c(O)cc(O)c2oc3cc(O)cc(O)c3c(=O)c12 | > 10 | 6.4 | > 10 | > 10 | > 10
CC1(C)Oc2cc3oc4ccc(O)cc4c(=O)c3c(O)c2CC1O (stereo not given) | > 10 | 15.9 | > 10 | > 10 | > 10
CC(C)=CCc1c(O)cc2oc3ccc(O)cc3c(=O)c2c1O | > 10 | 21.3 | > 10 | > 10 | > 10
CC(C)=CC[C@H]1C[C@@]23C[C@@H](CC=C(C)C)C(C)(C)[C@@](CC=C(C)C)(C(=O)C(C(=O)c4ccc(O)c(O)c4)=C2OC1(C)C)C3=O [CAMBOGIN] | 7.3 | 19.2 | 4.8 | 9.3 | 5.7
C=C(C)C(O)C[C@H](C[C@@]12C[C@@H](CC=C(C)C)C(C)(C)[C@@](CC=C(C)C)(C(=O)C(C(=O)c3ccc(O)c(O)c3)=C1O)C2=O)C(=C)C (stereo not given in full) [GARCIMULTIFLORONE E] | > 10 | 1.1 | 9.8 | > 10 | > 10
C=C(C)[C@@H]1C[C@]23C[C@H](CC=C(C)C)C(C)(C)[C@](CC=C(C)C)(C(=O)C(C(=O)c4ccc(O)c(O)c4)=C2O[C@H]1C=C(C)C)C3=O [GARCINIALIPTONE B] | > 10 | 21.3 | > 10 | > 10 | > 10
C=C(C)[C@H](CC=C(C)C)C[C@@]12C[C@@H](CC=C(C)C)C(C)(C)[C@@](CC=C(C)C)(C(=O)C(C(=O)c3ccc(O)c(O)c3)=C1O)C2=O [GUTTIFERONE F] | > 10 | 14.1 | > 10 | 9.6 | 7.9
CC1(C)CCc2c(c(O)cc3oc4cc(O)cc(O)c4c(=O)c23)O1 [HYPERXANTHONE E] | > 10 | 4 | > 10 | > 10 | > 10
COc1ccc2c(c1)c(CC(=O)O)c(C)n2C(=O)c1ccc(Cl)cc1 [INDOMETHACIN] | – | 3.9 | – | – | –
CC(=O)O[C@H]1C(=O)[C@@]2(C)[C@H]([C@H](OC(=O)c3ccccc3)[C@]3(O)C[C@H](OC(=O)[C@H](O)[C@@H](NC(=O)c4ccccc4)c4ccccc4)C(C)=C1C3(C)C)[C@]1(OC(C)=O)CO[C@@H]1C[C@@H]2O [PACLITAXEL] | 0.0046 | – | 0.0015 | 1.1 | 0.0082
CC1(C)C=Cc2c(c(O)cc3oc4cc(O)cc(O)c4c(=O)c23)O1 [TOXYLOXANTHONE B] | > 10 | > 50 | > 10 | > 10 | > 10
